Experimental data from ChEMBL document CHEMBL2163281, “p-(4-Azipentyl)propofol: a potent photoreactive general anesthetic derivative of propofol” (J Med Chem, 2011).
In brackets after ≈: the same amount, converted by molar mass. Activity calls are given as the source filed them. The rule behind the calls is not given here.

Tests used:
[1] = biological target: GABA-A receptor; agonist GABA site; assay: Agonist activity at human alpha1beta2gamma2L GABAA receptor expressed in Xenopus oocytes assessed as potentiation of GABA-induced current response by two-electrode voltage clamp electrophysiology assay; assay type: functional, cell-based; details: oocyte
[2] = biological target: T1, GABA-A receptor; alpha-1/beta-3/gamma-2 (Homo sapiens) (UniProt P14867+P18507+P28472); assay: Increase of [3H]-flunitrazepam binding to alpha1beta3gamma2 GABAA receptor expressed in HEK293S-TetR cells up to 400 uM after 1 hr by liquid scintillation counting; assay type: cell-based
Outline: (§1)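 Membranes from HEK293S-TetR cells expressing α1β3γ2 GABAA receptors (200 μg protein) in 10 mM phosphate pH 7.4, 200 mM KCl, 1 mM EDTA. Incubated with 3 nM [3H]muscimol or 1.5 nM [3H]flunitrazepam plus drug for 1 h at 4°C. Nonspecific binding was set with 1 mM GABA or 1 mM flurazepam. Filtered onto PEI-treated filters, then scintillation-counted; triplicates.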

[3] = biological target: T1, GABA-A receptor; alpha-1/beta-3/gamma-2 (Homo sapiens); assay: Increase of [3H]-flunitrazepam binding to alpha1beta3gamma2 GABAA receptor expressed in HEK293S-TetR cells at 0.1 to 40 uM after 1 hr by liquid scintillation counting relative to control; assay type: cell-based; outline: as §1
[4] = system: Xenopus laevis; assay: Anesthetic activity in Xenopus laevis tadpoles assessed as loss of righting reflexes; assay type: functional, organism-based; details: Tadpole
Outline: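 Xenopus tadpoles in groups of 5 were held in 2.5 mM Tris HCl pH 7.4 under low light at seven concentrations from 1.0 to 20 μM, with ethanol ≤5 mM. Each animal was flipped every 10 min until a stable response, usually at 40 min. LoRR meant failure to right within 5 s. Only animals that recovered overnight were analysed. Quantal scores were fit to a logistic equation.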

[5] = biological target: GABA-A receptor; agonist GABA site; assay: Agonist activity at human alpha1beta2gamma2L GABAA receptor expressed in Xenopus oocytes assessed as potentiation of channel current response by two-electrode voltage clamp electrophysiology assay; assay type: functional, cell-based; details: oocyte
[6] = biological target: T1, GABA-A receptor; alpha-1/beta-3/gamma-2 (Homo sapiens); assay: Increase of [3H]-flunitrazepam binding to alpha1beta3gamma2 GABAA receptor expressed in HEK293S-TetR cells at >30 uM after 1 hr by liquid scintillation counting; assay type: cell-based; outline: as §1
[7] = biological target: T1, GABA-A receptor; alpha-1/beta-3/gamma-2 (Homo sapiens); assay: Increase of [3H]muscimol binding to alpha1beta3gamma2 GABAA receptor expressed in HEK293S-TetR cells after 1 hr by liquid scintillation counting relative to control; assay type: cell-based; outline: as §1
[8] = biological target: T2, GABA-A receptor; agonist GABA site (Homo sapiens) (UniProt P14867+P47870+P28472+P48169+P34903+P18505+P47869+P31644+Q16445); assay: Agonist activity at human alpha1beta2gamma2L GABAA receptor expressed in Xenopus oocytes assessed as potentiation of channel current response by two-electrode voltage clamp electrophysiology assay relative to control; assay type: functional, cell-based; details: Oocyte
[9] = Aqueous solubility of the compound in water
[10] = Antagonist activity at Torpedo californica nACh receptor expressed in Xenopus oocytes assessed as inhibition of acetylcholine-induced current response; assay type: functional, cell-based; details: Tetronarce californica, Oocyte
Outline: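 Torpedo nACh receptor cRNA (2α:1β:1γ:1δ, ~25 ng) injected into Xenopus oocytes. Two-electrode clamp at −50 mV in ND96. Currents were evoked by 10 μM ACh (~EC20), then by ACh plus 1–100 μM drug for 15–20 s with ~3 min washes. Currents were normalized to the ACh response and fit to a logistic inhibition equation; 3 oocytes.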

[11] = system: Tetronarce californica; assay: Binding affinity to Torpedo californica nACh-delta receptor assessed as photoincorporation at 1.7 uM by SDS-PAGE followed by fluorography analysis; details: tested as the 3H-labelled form
Outline: (§2)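 Torpedo californica electric-organ nACh receptor-rich membranes at 2 mg/mL in Torpedo saline pH 7.0 with 1 mM oxidized glutathione. Membranes were equilibrated 30 min with 1.7 μM [3H]ligand alone or with 100 μM tetracaine, 100 μM phencyclidine, 300 μM propofol and/or 1 mM carbamylcholine. Samples were UV-irradiated at 365 nm on ice for 30 min. Read-out: 8% SDS-PAGE, fluorography (2 weeks) and scintillation counting of gel bands.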

[12] = system: Tetronarce californica; assay: Binding affinity to Torpedo californica nACh-alpha receptor assessed as increase photoincorporation at 1.7 uM by SDS-PAGE followed by fluorography analysis in presence of carbamylcholine and propofol; details: tested as the 3H-labelled form; outline: as §2
[13] = system: Tetronarce californica; assay: Binding affinity to Torpedo californica nACh-beta receptor assessed as photoincorporation at 1.7 uM by SDS-PAGE followed by fluorography analysis in presence of tetracaine; details: tested as the 3H-labelled form; outline: as §2
[14] = biological target: T3, 43 kDa receptor-associated protein of the synapse (Homo sapiens) (UniProt Q13702); assay: Binding affinity to RAPsyn assessed as photoincorporation at 1.7 uM by SDS-PAGE followed by fluorography analysis; details: tested as the 3H-labelled form; outline: as §2
T3 sequence (whole entry): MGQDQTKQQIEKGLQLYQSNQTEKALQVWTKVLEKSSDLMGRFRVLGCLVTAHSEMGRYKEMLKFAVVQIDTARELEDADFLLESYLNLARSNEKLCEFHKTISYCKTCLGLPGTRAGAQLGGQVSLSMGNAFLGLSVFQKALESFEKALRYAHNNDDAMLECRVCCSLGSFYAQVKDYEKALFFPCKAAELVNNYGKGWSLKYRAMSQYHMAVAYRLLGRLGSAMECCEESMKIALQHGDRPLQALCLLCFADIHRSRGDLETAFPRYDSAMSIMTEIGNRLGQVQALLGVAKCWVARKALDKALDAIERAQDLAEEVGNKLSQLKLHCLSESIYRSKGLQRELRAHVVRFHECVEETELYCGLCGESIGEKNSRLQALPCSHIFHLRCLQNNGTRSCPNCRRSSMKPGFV

[15] = Binding affinity to VDAC assessed as photoincorporation at 1.7 uM by SDS-PAGE followed by fluorography analysis; details: tested as the 3H-labelled form; outline: as §2
[16] = Chemical stability of the compound in 0.01 M Tris-HCl buffer at pH 7.4 at 4 degC after 2.5 days; assay type: physicochemical; details: pH 7.4, 60 h
Outline: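 Held near saturation in buffer at 4°C for at least 2.5 days, then analysed by reverse-phase HPLC.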

[17] = biological target: T2, GABA-A receptor; agonist GABA site (Homo sapiens); assay: Agonist activity at human alpha1beta2gamma2L GABAA receptor expressed in Xenopus oocytes assessed as potentiation of GABA-induced current response at 100 uM by two-electrode voltage clamp electrophysiology assay relative to control; assay type: functional, cell-based; details: Oocyte
[18] = system: Tetronarce californica; assay: Binding affinity to Torpedo californica nACh-delta receptor assessed as photoincorporation at 1.7 uM by SDS-PAGE followed by fluorography analysis in presence of carbamylcholine; details: tested as the 3H-labelled form; outline: as §2
[19] = system: Tetronarce californica; assay: Binding affinity to Torpedo californica nACh-delta receptor assessed as photoincorporation at 1.7 uM by SDS-PAGE followed by fluorography analysis in presence of propofol; details: tested as the 3H-labelled form; outline: as §2
[20] = system: Tetronarce californica; assay: Binding affinity to Torpedo californica nACh-alpha receptor assessed as decrease photoincorporation at 1.7 uM by SDS-PAGE followed by fluorography analysis in presence of carbamylcholine and phencyclidine; parameters: scale not given: the % may be the effect or the level left; details: tested as the 3H-labelled form; outline: as §2
[21] = system: Tetronarce californica; assay: Binding affinity to Torpedo californica nACh-delta receptor assessed as photoincorporation at 1.7 uM by SDS-PAGE followed by fluorography analysis in presence of phencyclidine; details: tested as the 3H-labelled form; outline: as §2
[22] = system: Tetronarce californica; assay: Binding affinity to Torpedo californica nACh-gamma receptor assessed as photoincorporation at 1.7 uM by SDS-PAGE followed by fluorography analysis in presence of tetracaine; details: tested as the 3H-labelled form; outline: as §2
[23] = system: Tetronarce californica; assay: Binding affinity to Torpedo californica nACh-gamma receptor assessed as photoincorporation at 1.7 uM by SDS-PAGE followed by fluorography analysis; details: tested as the 3H-labelled form; outline: as §2
[24] = system: Tetronarce californica; assay: Binding affinity to Torpedo californica nACh-alpha receptor assessed as photoincorporation at 1.7 uM by SDS-PAGE followed by fluorography analysis in presence of carbamylcholine; details: tested as the 3H-labelled form; outline: as §2
[25] = system: Tetronarce californica; assay: Binding affinity to Torpedo californica nACh-beta receptor assessed as photoincorporation at 1.7 uM by SDS-PAGE followed by fluorography analysis in presence of phencyclidine; details: tested as the 3H-labelled form; outline: as §2
[26] = system: Tetronarce californica; assay: Binding affinity to Torpedo californica nACh-gamma receptor assessed as photoincorporation at 1.7 uM by SDS-PAGE followed by fluorography analysis in presence of carbamylcholine; details: tested as the 3H-labelled form; outline: as §2
[27] = system: Tetronarce californica; assay: Binding affinity to Torpedo californica nACh-delta receptor assessed as photoincorporation at 1.7 uM by SDS-PAGE followed by fluorography analysis in presence of tetracaine; details: tested as the 3H-labelled form; outline: as §2
[28] = biological target: T2, GABA-A receptor; agonist GABA site (Homo sapiens); assay: Agonist activity at human alpha1beta2gamma2L GABAA receptor expressed in Xenopus oocytes assessed as potentiation of GABA-induced current response at 6 uM by two-electrode voltage clamp electrophysiology assay relative to control; assay type: functional, cell-based; details: Oocyte
[29] = system: Tetronarce californica; assay: Binding affinity to Torpedo californica nACh-gamma receptor assessed as photoincorporation at 1.7 uM by SDS-PAGE followed by fluorography analysis in presence of phencyclidine; details: tested as the 3H-labelled form; outline: as §2
[30] = system: Tetronarce californica; assay: Binding affinity to Torpedo californica nACh-gamma receptor assessed as photoincorporation at 1.7 uM by SDS-PAGE followed by fluorography analysis in presence of propofol; details: tested as the 3H-labelled form; outline: as §2
[31] = system: Tetronarce californica; assay: Binding affinity to Torpedo californica nACh-beta receptor assessed as photoincorporation at 1.7 uM by SDS-PAGE followed by fluorography analysis in presence of propofol; details: tested as the 3H-labelled form; outline: as §2
[32] = system: Tetronarce californica; assay: Binding affinity to Torpedo californica nACh-beta receptor assessed as photoincorporation at 1.7 uM by SDS-PAGE followed by fluorography analysis in presence of carbamylcholine; details: tested as the 3H-labelled form; outline: as §2
[33] = Aqueous solubility of the compound in 0.01 M Tris-HCl buffer at pH 7.4; assay type: physicochemical
[34] = system: Tetronarce californica; assay: Binding affinity to Torpedo californica nACh-beta receptor assessed as photoincorporation at 1.7 uM by SDS-PAGE followed by fluorography analysis; details: tested as the 3H-labelled form; outline: as §2
[35] = Binding affinity to Na+/K+ ATPase alpha assessed as photoincorporation at 1.7 uM by SDS-PAGE followed by fluorography analysis; details: tested as the 3H-labelled form; outline: as §2

For `CC(C)c1cccc(C(C)C)c1O` [PROPOFOL], the EC50 [1] was 5.2 µM, the Activity [2] was “inactive” and the fold change (FC) [3] was 2. The EC50 [4] was 2.2 µM, the EC50 [5] was 50 µM and the Activity [6] was “inactive”. It also gave a fold change (FC) [7] of 2.4, an Activity [8] of 45% and a solubility [9] of 1000 µM (≈ 178 µg/mL). The IC50 [10] was 7.3 µM.

For `CC(C)c1cc(CCCC2(C)N=N2)cc(C(C)C)c1O`, the Activity [11] was “Active”, the Activity [12] was 20% and the Activity [13] was less than 20%. For the same molecule, the EC50 [1] was 4.5 µM, the Activity [2] was “inactive” and the Activity [14] was “Active”. The fold change (FC) [3] was 1.6, the Activity [15] was “Active” and the Stability [16] was “Stable”. For the same molecule, the fold change (FC) [17] was 20, the Activity [18] was less than 20% and the Activity [19] was less than 20%. The Activity [20] was 20%, the Activity [21] was less than 20% and the Activity [22] was less than 20%. The Activity [23] was “Active”, the Activity [24] was 100% and the Activity [25] was less than 20%. For the same molecule, the EC50 [4] was 3.2 µM, the EC50 [5] was 15 µM and the Activity [26] was less than 20%. The Activity [27] was less than 20%, the fold change (FC) [28] was 9 and the Activity [29] was less than 20%. For the same molecule, the Activity [6] was “Active”, the fold change (FC) [7] was 1.6 and the Activity [30] was less than 20%. It also gave an Activity [31] of less than 20%, an Activity [32] of less than 20% and an Activity [8] of 10%. The solubility [33] was 73 µM (≈ 20 µg/mL), the IC50 [10] was 4 µM and the Activity [34] was “Active”. For the same molecule, the Activity [35] was “Active”.
